Assay results published in ChEMBL document CHEMBL1144082, “Orizabins V-VIII, tetrasaccharide glycolipids from the Mexican scammony root (Ipomoea orizabensis)” (1999).
Values after ≈ are worked out from the molar mass of the structure shown.

Legend:
Type in all cases: functional
[1] = tested on: OVCAR; experiment: Cytotoxicity against human OVCAR cells after 72 hrs by SRB method; conditions: read-out: ED50 (the source's name)
How it was run: (§1)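 Cell lines kept in RPMI 1640 with 10% fetal bovine serum, 37 °C, 5% CO2, 100% humidity. Log-phase cells treated in triplicate with glycolipids over 0.16–20 μg/mL for 72 h at 37 °C, 5% CO2. Cell concentration determined by sulforhodamine B staining; ED50 taken as dose inhibiting 50% of control growth. Ellipticine as positive control.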

[2] = tested on: HCT-15; experiment: Cytotoxicity against human HCT-15 cells after 72 hrs by SRB method; conditions: HCT-15, 72 h, read-out: ED50 (the source's name); how it was run: as §1
[3] = tested on: KB; experiment: Cytotoxicity against human KB cells after 72 hrs by SRB method; conditions: read-out: ED50 (the source's name); how it was run: as §1
[4] = Cytotoxicity against human SQC1 cells after 72 hrs by SRB method; conditions: SQC1, 72 h, read-out: ED50 (the source's name); how it was run: as §1

Row | SMILES | EC50 [1] | EC50 [2] | EC50 [3] | EC50 [4]
1 | Cc1c2ccncc2c(C)c2c1[nH]c1ccccc12 [ELLIPTECINE] | 0.58 µg/mL (≈ 2.35 µM) | 0.24 µg/mL (≈ 0.974 µM) | 0.33 µg/mL (≈ 1.34 µM) | 0.41 µg/mL (≈ 1.66 µM)
2 | CCCCC[C@H]1CCCCCCCCCC(=O)O[C@H]2[C@H](O)[C@@H](COC(=O)[C@H](C)[C@@H](C)O)O[C@@H](O[C@H]3[C@H](O1)O[C@H](C)[C@@H](O)[C@@H]3O)[C@@H]2O[C@@H]1O[C@@H](C)[C@H](O[C@@H]2O[C@H](C)[C@@H](O)[C@H](O)[C@H]2O)[C@@H](O)[C@H]1OC(=O)[C@@H](C)CC [ORIZABIN VIII] | > 15 µg/mL | > 15 µg/mL | 7 µg/mL (≈ 6.74 µM) | > 15 µg/mL
3 | CCCCC[C@H]1CCCCCCCCCC(=O)O[C@@H]2[C@@H](O[C@@H]3O[C@H](C)[C@@H](O)[C@H](O)[C@H]3O)[C@H](C)O[C@@H](O[C@H]3[C@H](O[C@H]4[C@H](O1)O[C@H](C)[C@@H](O)[C@@H]4O)O[C@H](COC(=O)[C@H](C)[C@@H](C)O)[C@@H](O)[C@@H]3O)[C@@H]2OC(=O)[C@@H](C)CC [ORIZABIN VII] | > 15 µg/mL | > 15 µg/mL | 7 µg/mL (≈ 6.74 µM) | > 15 µg/mL
4 | CCCCC[C@H]1CCCCCCCCCC(=O)O[C@@H]2[C@@H](O[C@@H]3O[C@H](C)[C@@H](O)[C@H](O)[C@H]3O)[C@H](C)O[C@@H](O[C@H]3[C@H](O[C@H]4[C@H](O1)O[C@H](C)[C@@H](O)[C@@H]4O)O[C@H](COC(=O)[C@@H](C)CC)[C@@H](O)[C@@H]3O)[C@@H]2OC(=O)[C@H](C)[C@@H](C)O [ORIZABIN VI] | > 15 µg/mL | > 15 µg/mL | 7 µg/mL (≈ 6.74 µM) | > 15 µg/mL
5 | CCCCC[C@H]1CCCCCCCCCC(=O)O[C@@H]2[C@@H](O[C@@H]3O[C@H](C)[C@@H](OC(=O)[C@H](C)[C@@H](C)O)[C@H](O)[C@H]3O)[C@H](C)O[C@@H](O[C@H]3[C@H](O[C@H]4[C@H](O1)O[C@H](C)[C@@H](O)[C@@H]4O)O[C@H](CO)[C@@H](O)[C@@H]3O)[C@@H]2OC(=O)[C@@H](C)CC [ORIZABIN V] | > 15 µg/mL | > 15 µg/mL | 7 µg/mL (≈ 6.74 µM) | > 15 µg/mL
6 | CCCCC[C@H]1CCCCCCCCCC(=O)O[C@@H]2[C@@H](O[C@@H]3O[C@H](C)[C@@H](O)[C@H](O)[C@H]3O)[C@H](C)O[C@@H](O[C@H]3[C@H](O[C@H]4[C@H](O1)O[C@H](C)[C@@H](O)[C@@H]4O)O[C@H](CO)[C@@H](O)[C@@H]3O)[C@@H]2OC(=O)[C@@H](C)CC [SCAMMONIN II] | > 15 µg/mL | > 15 µg/mL | 7 µg/mL (≈ 7.45 µM) | > 15 µg/mL
7 | C/C=C(\C)C(=O)O[C@H]1[C@H](O)[C@@H](O)[C@H](O[C@@H]2[C@H]3OC(=O)CCCCCCCCC[C@H](CCCCC)O[C@@H]4O[C@H](C)[C@@H](O)[C@H](O)[C@H]4O[C@@H]4O[C@H](CO)[C@@H](O)[C@H](O)[C@H]4O[C@H](O[C@H]2C)[C@@H]3OC(=O)[C@@H](C)CC)O[C@@H]1C [SCAMMONIN I] | > 15 µg/mL | > 15 µg/mL | 7 µg/mL (≈ 6.85 µM) | > 15 µg/mL
